Sampled rows, rich in hits. Any-hit rate of the full collection: about 2.1%.
M1 ag – agonists of human M1 muscarinic receptor; P11229; CHO-K1 hM1, Fluo-8 calcium fluorescence, agonist mode; 0% DMSO, 100% acetylcholine EC100; activation, % at 3 µM; 360,000 tested, 0.33% active; AID 588814;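 active means activation above the run's mean compound activation plus 3 SD, cut at about 16% in these data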;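 further: peak over basal fluorescence ratio within a 140 s kinetic read after compound addition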
CHRM5 agonist – CHRM5 agonism in calcium assay; P08912; CHO-K1 hM5 cells, Fluo-8 calcium fluorescence; 0% DMSO wells, 100% maximal acetylcholine response; activation, % at 3 µM; 360,000 tested, 0.19% active;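 active means activation above the run's mean over test compounds plus 3 SD, cut at about 23% in these data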;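 further: signal is peak over basal fluorescence ratio across the kinetic read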
Target sequence (P08912 whole entry, looked up): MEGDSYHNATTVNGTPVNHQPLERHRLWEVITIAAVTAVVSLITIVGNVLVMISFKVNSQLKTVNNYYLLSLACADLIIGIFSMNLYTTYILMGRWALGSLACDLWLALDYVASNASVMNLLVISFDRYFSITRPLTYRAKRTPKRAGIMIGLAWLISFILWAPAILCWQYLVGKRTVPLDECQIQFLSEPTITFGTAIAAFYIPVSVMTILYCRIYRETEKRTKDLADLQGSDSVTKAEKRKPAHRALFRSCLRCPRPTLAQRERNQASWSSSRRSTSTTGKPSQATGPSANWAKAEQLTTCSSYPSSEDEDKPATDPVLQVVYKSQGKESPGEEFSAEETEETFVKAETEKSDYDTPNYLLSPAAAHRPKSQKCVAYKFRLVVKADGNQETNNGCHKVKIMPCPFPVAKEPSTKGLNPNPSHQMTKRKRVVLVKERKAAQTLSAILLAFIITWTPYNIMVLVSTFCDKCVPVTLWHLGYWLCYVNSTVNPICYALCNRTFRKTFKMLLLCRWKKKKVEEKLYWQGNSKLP
CHRM5 antagonist – antagonists of human muscarinic M5 receptor (CHRM5); P08912; CHO-hM5 cells, Fluo-8 calcium fluorescence, ACh EC80; inhibition, % at 3 µM; 360,000 tested, 0.59% active; AID 624040;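 active means inhibition above a per-plate cutoff, the mean of that plate's test compounds plus 3 SD, cut at about 27% in these data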
M1 antag – blocks human M1 muscarinic receptor; CHO-K1 hM1, Fluo-8 calcium fluorescence, ACh EC80 antagonist; P11229; 360,000 tested, 1.3% active; inhibition, % at 3 µM; AID 588852;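 active means percent inhibition above its own plate's cutoff, namely the mean of that plate's compound wells plus 3 SD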;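 further: peak over basal fluorescence ratio during 140 s after agonist addition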
M1 PAM – potentiates human M1 receptor response to acetylcholine; P11229; CHO-K1 hM1, Fluo-8 calcium fluorescence, ACh EC20; 0% = ACh EC20, 100% = maximal ACh; activation, % at 3 µM; 360,000 tested, 0.088% active; AID 588819; in the data active means activation above about 19%, passing the limit was not always enough
M5 PAM – CHRM5 positive allosteric modulation. CHO-K1 hM5, Fluo-8 calcium, ACh EC20 PAM; 0% = ACh EC20, 100% = ACh EC100. activation, % at 3 µM. 360,000 tested, 0.3% active. P08912;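 active means activation above the run cutoff, the mean activation of all test compounds plus 3 SD, cut at about 18% in these data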
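Replicates: One well per compound, no replicates | System: Human M5 receptor in CHO-K1 cells | Benchmarks: Low control EC20 acetylcholine (0%), high control EC100 acetylcholine (100%) | Probe or stimulus: Acetylcholine, EC20 level | Times: Fluo-8 loading 80 min at 37 °C plus 30 min room temperature | Signal: Intracellular calcium via Fluo-8 fluorescence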
Large screens that a line does not name were inactive.

COc1ccc(/C=N/Nc2ncc(C(F)(F)F)cc2Cl)c(OC)c1OC	none
O=C(N/N=C/c1ccccc1)c1ccc(CN2C(=O)c3cccc4cccc2c34)cc1	M1 ag 43
COc1ccc(N(CC(=O)NCc2ccco2)C(=O)CCC(=O)Nc2nccs2)c(OC)c1	none
CC1CC(C)CN(c2nc3c(c(=O)[nH]c(=O)n3C)n2CCCSc2nc3ccccc3s2)C1 (configuration not stated)	none
Cc1nc(-c2ccc(S(=O)(=O)Nc3cccc(S(N)(=O)=O)c3)s2)cs1	none
CCC(O)C1CCN(C(=O)c2cc(COc3ccc4ncccc4c3)on2)CC1 (configuration not stated)	CHRM5 antagonist 35.1
CCCCCC[n+]1c(-c2ccc(Cl)cc2Cl)csc1Nc1ccccc1	none
Cc1ccc(-n2c(-c3ccc(Cl)cc3)c[n+]3c2CCC3)cc1	none
Cc1ccc(N2CC(O)(c3cccs3)[N+]3=C2CCCC3)cc1 (configuration not stated)	CHRM5 antagonist 42, M1 antag 40
NC(=O)C1CC(=O)N(c2ccc(OCc3ccc(Cl)c(Cl)c3)cc2)C1 (configuration not stated)	CHRM5 antagonist 28.4
O=C(c1ccc(F)cc1)c1ccc(N2CCCCC2)cc1	none
COc1ccc2cc(C(=O)N/N=C/c3sc4ccccc4c3O)ccc2c1	M1 ag 32.7
O=C(NNC(=O)c1cc(-c2ccccc2)nc2ccccc12)Nc1cccc(Cl)c1	M1 antag 25
COc1ccc(NC(=O)NNC(=O)COc2ccc3ccccc3c2)cc1	none
COc1ccccc1C1CC(=O)Oc2cc(C)c(Br)c(C)c21 (configuration not stated)	none
COC(=O)C1=C(C)OC(N)=C(C#N)C1c1cc2cc(C)ccc2nc1Cl (configuration not stated)	M1 ag 24, CHRM5 agonist 26
Cc1ccc(/C=N/NC(=O)c2nnn(-c3nonc3N)c2-c2cccs2)cc1	M1 ag 68.8, CHRM5 agonist 30.1
CN(CC/C=C1/c2ccccc2CSc2ccccc21)CCCO	CHRM5 antagonist 44, M1 antag 89
C(=N\Nc1ccccc1)/c1ccc(N2CCOCC2)cc1	none
Cc1[nH][nH]c(=O)c1C(c1c(C)[nH][nH]c1=O)c1cn(Cc2ccc(Cl)c(Cl)c2)c2ccccc12	M1 ag 20.3
CCN(CC)S(=O)(=O)c1cc(NC(=O)CNc2cccc(S(=O)(=O)N3CCCC3)c2)ccc1C	M1 antag 29.0
Cc1nc(NC(=O)/C=C/c2ccc(F)cc2)sc1C(=O)N(C)C	none
Cc1cc(N2C(=O)C(O)=C(C(=O)c3cccs3)C2c2ccc(F)cc2)no1 (configuration not stated)	M5 PAM 19.3
CCOCCn1c(CN2CCN(C)CC2)nc2c1c(=O)n(C)c(=O)n2C	M1 PAM 29
O=C(O)c1cc(-c2ccc(Cl)cc2)n[nH]1	none
COc1ccc(N2C(=O)CC(NNC(=O)c3cc(C)oc3C)C2=O)cc1 (configuration not stated)	none
Cc1ccccc1C(=O)Nc1c(C(=O)N(CCN(C)C)Cc2ccco2)oc2ccccc12	none
O=C(Nc1ccccn1)c1ccc2ccccc2c1O	M5 PAM 19
OCC1(Cc2ccccc2Cl)CCN(C/C=C/c2ccccc2)CC1	M1 antag 62
Cc1ccnc2nc(C(=O)Nc3nnc(CC(C)C)s3)nn12	none
COc1ccc(C2SC[C@@H](C(=O)O)N2C(C)=O)cc1 (some centres not stated)	none
CCc1nnc(NC(=O)C2c3ccccc3Oc3ccccc32)s1	M1 antag 37
CCOC(=O)c1ccc(N2CCN(c3cc(C)ccc3C)CC2)c(N)c1	none
CCOC(=O)C1CCCN(C(=O)c2cc(COc3ccc(C)nc3)on2)C1 (configuration not stated)	M1 ag 27.4
O=C(CN1CCCCCCC1)NC(=O)NC1CCCCC1	none
CCOc1ccccc1NC(=O)Cn1nnc(C(=O)NCc2ccco2)c1N	none
CC(=O)Nc1ccc(-c2csc(Nc3cc(C)ccn3)n2)cc1	none
Cc1noc(-c2ccccc2)c1NC(=O)Nc1ccc(Cl)cc1	M1 antag 41.1
COCC1CCN(C(=O)c2cc(COc3ccc(-n4cncn4)cc3)on2)C1 (configuration not stated)	none
COC(=O)c1cc2ccsc2n1Cc1nc(-c2ccc(OC)cc2)oc1C	M1 antag 44.9
CN1/C(=C\C=C2/SC(=S)N(CC(=O)O)C2=O)C(C)(C)c2ccccc21	M1 ag 131, M1 antag 37
O=C1C=C(c2cc(C(F)(F)F)cc(C(F)(F)F)c2)C[C@@H](c2ccc(Cl)cc2)C1	none
O=C(/C=C/c1ccc(Br)o1)OCc1nc2ccsc2c(=O)[nH]1	none
O=S(=O)(Nc1nc2ccccc2[nH]1)c1ccc(Cl)cc1	CHRM5 antagonist 49.6, M1 antag 70.0
CCC1CCCCN1CCCNC(=O)CN1C(=O)CSc2ccc(S(=O)(=O)N3CCOCC3)cc21 (configuration not stated)	none
O=C(CCC1CCN(Cc2ccccc2O)CC1)NC1CC1	M5 PAM 21.1
O=C(CCNC(=O)c1ccccc1Cl)NCC1COc2ccccc2O1 (configuration not stated)	none
COc1cccc(-c2cc(C(=O)O)[nH]n2)c1	none
COC(C(=O)N/N=C(\C)c1ccc(O)cc1)c1ccccc1 (configuration not stated)	none
COc1ccccc1NC(=O)c1cc(S(=O)(=O)N2CCCCCC2)ccc1F	M5 PAM 24
COc1ccc2cc(C(=O)C3CCCN(Cc4cccc(C)n4)C3)ccc2c1 (configuration not stated)	M1 antag 60
Cc1c(N=C(N)/N=C(\N)Nc2ccccc2)c(=O)n(-c2ccccc2)n1C	M1 antag 67
O=C(Nc1nc2ccccc2s1)C1c2ccccc2Oc2ccccc21	none
Cc1nc2c(-c3ccc(Cl)cc3)c(C)[nH]n2c(=O)c1Cc1ccccc1	none
O=C(O)c1cscc1Cc1cccs1	none
CCOC(=O)c1c(C)c(C(=O)Nc2cc(F)ccc2F)c(C)n1C	none
COc1cccc(NC(=S)NC(=O)Cc2ccc(Cl)cc2)c1	M1 ag 36.6, CHRM5 agonist 36.2
O=[N+]([O-])/C(C(=C(Cl)Cl)N1CCN(Cc2ccccc2)CC1)=C1\NCCN1Cc1ccc(Cl)nc1	M1 antag 43
c1coc(Cn2c(SCc3nc4ccccc4[nH]3)nnc2-c2cnccn2)c1	none
CC(C)Cc1ccc(C(C)NC(=O)c2ccc(=O)[nH]c2)cc1 (configuration not stated)	CHRM5 agonist 24.8

Screens: PubChem, The Scripps Research Institute Molecular Screening Center
